Reference: ChEMBL document CHEMBL1134675, “17 alpha-O-(aminoalkyl)oxime derivatives of 3 beta,14 beta-dihydroxy-5 beta-androstane and 3 beta-hydroxy-14-oxoseco-D-5 beta-androstane as inhibitors of Na(+),K(+)-ATPase at the digitalis receptor” (J Med Chem, 2001)

How the values were obtained:
[1] = species on record: Cavia porcellus; experiment: In vitro increase in contractile force of the guine pig atrium.; assay type: functional, organism-based; details: Cardiac atrium
Procedure, shortened: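 Left atria from male guinea pigs (300-500 g) in organ baths of bicarbonate salt solution with glucose and sucrose, 95% O2/5% CO2, 32 °C, 500 mg resting tension. Field-stimulated at 1 Hz (1 ms, twice threshold voltage). After 60 min equilibration, cumulative concentrations added, each held until maximal response or arrhythmia. Read-out: maximal increase in contractile force; EC50 from concentration–response curves.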

[2] = target: Sodium/potassium-transporting ATPase; experiment: Binding affinity towards Na+,K+ -ATPase isolated from dog kidney.; assay type: protein-complex assay, Canis lupus familiaris
Procedure, shortened: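 Displacement of specific [3H]ouabain binding from the Na+,K+-ATPase receptor, enzyme isolated from dog kidney and purified per Jørgensen. Means of two to three separate experiments in duplicate.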

SMILES | EC50 [1] [nM] | IC50 [2] [nM]
C[C@@H](C/C=N/OCCN(C)C)[C@@]1(C)CCC2C(CC[C@@H]3C[C@@H](O)CC[C@]23C)C1=O (stereo not given in full) | 3000 | 130
CC[C@H](C/C=N/OCCN(C)C)[C@@]1(C)CCC2C(CC[C@@H]3C[C@@H](O)CC[C@]23C)C1=O (stereo not given in full) | – | 800
CCC[C@@H](C/C=N/OCCN)[C@@]1(C)CCC2C(CC[C@@H]3C[C@@H](O)CC[C@]23C)C1=O (stereo not given in full) | 5600 | 200
CC[C@@H](C/C=N/OCCN)[C@@]1(C)CCC2C(CC[C@H]3C[C@@H](O)CC[C@]23C)C1=O (stereo not given in full) | – | 160
CC[C@@H](C/C=N/OCCN(C)C)[C@@]1(C)CCC2C(CC[C@H]3C[C@@H](O)CC[C@]23C)C1=O (stereo not given in full) | – | 250
CC[C@@H](C/C=N/OCCN(C)C)[C@@]1(C)CCC2C(CC[C@@H]3C[C@@H](O)CC[C@]23C)C1=O (stereo not given in full) | 2000 | 100
CC[C@@H](C/C=N/OCCN)[C@@]1(C)CCC2C(CC[C@@H]3C[C@@H](O)CC[C@]23C)C1=O (stereo not given in full) | 1500 | 40
CC[C@H](/C=N/OCCN(C)C)[C@@]1(C)CCC2C(CC[C@@H]3C[C@@H](O)CC[C@]23C)C1=O (stereo not given in full) | – | 4000
C[C@]12CC[C@H](O)C[C@H]1CC[C@@H]1[C@@H]2CC[C@]2(C)[C@H](C/C=N/OCCCN)CC[C@]12O | – | 200
C[C@]12CC[C@H](O)C[C@H]1CC[C@@H]1[C@@H]2CC[C@]2(C)[C@H](C/C=N/OCCCCN)CC[C@]12O | – | 800
C[C@]12CC[C@H](O)C[C@H]1CC[C@@H]1[C@@H]2CC[C@]2(C)[C@H](/C=N/OCCCCN)CC[C@]12O | – | 1000
C[C@]12CC[C@H](O)C[C@H]1CC[C@@H]1[C@@H]2CC[C@]2(C)[C@H](/C=N/OCCN)CC[C@]12O | – | 400
CN(C)CCO/N=C/[C@@H]1CC[C@]2(O)[C@@H]3CC[C@@H]4C[C@@H](O)CC[C@]4(C)[C@H]3CC[C@]12C | – | 1600
CN(C)CCO/N=C/C[C@@H]1CC[C@]2(O)[C@@H]3CC[C@@H]4C[C@@H](O)CC[C@]4(C)[C@H]3CC[C@]12C | – | 250
C[C@]12CC[C@H](O)C[C@H]1CC[C@@H]1[C@@H]2CC[C@]2(C)[C@H](C/C=N/OCCN)CC[C@]12O | 3500 | 50
C[C@]12CC[C@H](O)C[C@H]1CC[C@@H]1[C@@H]2CC[C@]2(C)[C@H](/C=N/OCCCN)CC[C@]12O | 18000 | 400
C[C@@H](C/C=N/OCCN)[C@@]1(C)CCC2C(CC[C@@H]3C[C@@H](O)CC[C@]23C)C1=O (stereo not given in full) | – | 100
CC[C@@H](/C=N/OCCN(C)C)[C@@]1(C)CCC2C(CC[C@H]3C[C@@H](O)CC[C@]23C)C1=O (stereo not given in full) | – | 500
C[C@]12CC[C@H](O)C[C@H]1CC[C@@H]1[C@@H]2CC[C@]2(C)[C@@H](C3=CC(=O)OC3)CC[C@]12O [DIGITOXIGENIN] | 570 | –
